Screening data from PubChem.
STAT1 activator = STAT1 signaling activation; NIH 3T3 STAT1-luciferase reporter, IFN-gamma, luminescence; 100% = IFN-gamma alone, no compound; activation (% of control), % at 5.5 µM; 200,000 compounds, 2.6% hits;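 active = activation above the screen-wide mean activation plus 3 SD, cut at about 130% in these data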;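 note: raw ratio to IFN-gamma control signal so 100% means no change and 0% no light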
APP 5'UTR act = activates APP 5'UTR luciferase reporter. SH-SY5Y APP 5'UTR luciferase reporter, luminescence; zero percent = DMSO vehicle wells. activation, % at 2 µM. 190,000 compounds, 1% hits. AID 1276;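 active = activation above a set limit, based on mean plus 3 SD of controls, cut at about 140% in these data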
NF-kB expr up = raises NF-kB expression in human neuronal cells; AID 1239; 190,000 compounds, 1.6% hits; fold change at 12.5 µM; NF-kB reporter expression; active compounds read high; in the data active = fold change above about 3.3
STAT1 inh = reduces IFN-gamma driven STAT1 reporter signal; NIH 3T3 STAT1-luciferase reporter, luminescence; inhibition, % at 5.5 µM; 200,000 compounds, 0.35% hits;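 active = inhibition above a set limit, the mean inhibition across all tested compounds plus 3 SD, cut at about 34% in these data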;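 note: 0% = IFN-gamma with DMSO and 100% = IFN-gamma with 300 µM nifuroxazide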
STAT3 activator = increases IL-6 driven STAT3 reporter signal | U3A cells, IL-6 STAT3-luciferase reporter, luminescence; 100% = signal with IL-6 EC80 alone | activation (% of control), % at 5.6 µM | 190,000 compounds, 0.91% hits;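 active = activation above the screen-wide mean of compound activation plus 3 SD, cut at about 130% in these data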;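 note: 0% = background luminescence of wells with medium and substrate only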
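System – human U3A cells carrying STAT3-luciferase construct · Probe or stimulus – Interleukin-6, 33 ng/mL · Schedule – compound 1 h, then IL-6 6 h at 37 °C · Signal – luminescence from STAT3-driven luciferase reporter · Evaluation – percent of IL-6-only median luminescence · Benchmarks – IL-6-only high control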
STAT3 blocker = STAT3 signaling inhibition. U3A cells, IL-6 STAT3-luciferase reporter, luminescence; host cell line lacks STAT1. inhibition, % at 5.5 µM. 190,000 compounds, 0.89% hits;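 active = inhibition above the mean inhibition across all screened compounds plus 3 SD, cut at about 44% in these data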;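 note: 0% = DMSO only wells and 100% = 100 µM nifuroxazide control wells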
The depositor's hits bear a star; x = not tested or not shown. This is a sample that favours compounds with a hit; in the whole collection about 5.1% have one here.

SMILES	STAT1 activator	APP 5'UTR act	NF-kB expr up	STAT1 inh	STAT3 activator	STAT3 blocker
CSc1nc2ccc3nc(NC(=O)c4ccccc4)sc3c2s1	139*	18	1.9	-43	92	18
Cc1nn(-c2ccccc2)c2c1C(c1c(C)[nH]c(C#N)c1C)C(C#N)=C(N)O2 (centres undefined)	100	4	1	0	134*	-37
COC(=O)c1ccc(/C=N/NC(=O)c2cccc(F)c2)cc1	130*	98	2.6	-33	95	16
Clc1ccc(-c2cnc3ccccc3n2)cc1	113	135*	3.3*	-12	111	-16
Cc1cccc(C)c1NC(=S)Nc1c(C)n(C)n(-c2ccccc2)c1=O	96	-8	0.87	5	100	-2
Cc1oc(CSCC2CCCO2)cc1C(=O)O (centres undefined)	148*	13	1.1	-52	103	0
CC(=O)c1ccc(S(=O)(=O)N(Cc2cc3cc4c(cc3[nH]c2=O)OCCO4)CC2CCCO2)cc1 (centres undefined)	129*	26	1.6	-32	109	-5
N/C(=N\OC(=O)c1ccccc1Cl)c1cccnc1	140*	109	5.7*	-47	107	-7
CCN=c1scc(C)n1/N=C/c1cc(Br)c(O)c(OC)c1	102	22	1.1	-4	99	11
O=C1N(c2ccccc2)C[C@@H]2C[C@@H](c3cccs3)N3CCC[C@@]123	102	-7	0.9	-5	102	1
Cc1ccc(-n2nc(-c3ccc(N)cc3)cc2N)cc1	93	24	1.6	8	104	-5
COC(=O)c1ccc(/C=N\N2CCN(Cc3ccc(C)cc3)CC2)cc1	99	-3	1	1	94	12
CCNc1nc(Cl)nc(NCCOc2ccc(C)cc2)n1	101	28	0.95	-1	100	-1
Cc1cc(C)n2c(SCCN3C(=O)c4ccccc4C3=O)nnc2n1	99	-17	x	1	93	14
O=c1[nH]c2ccccc2nc1CCc1ccccc1	145*	15	1.1	-52	92	12
O=C(Cn1cnc2ccccc21)Nc1cccc([N+](=O)[O-])c1	90	1	0.92	10	88	21
COc1ccc(C2(C(=O)Nc3ccc(OC)cc3OC)CCCC2)cc1	96	0	1.1	5	99	3
O=C(NCCc1ccccc1)c1ccccc1F	108	110	3.3*	-10	73	36
CCCCCCCCCC[n+]1cccc2c3ccccc3ccc21	52	-24	1.8	51*	29	87*
O=C(O)C(=O)/C(=C\c1cccc(Cl)c1)c1ccc2ccccc2n1	137*	46	1.3	-39	129	-31
O=C1COc2ccc(S(=O)(=O)Nc3ccc4c(c3)OCO4)cc2N1	93	-12	1.1	7	97	9
CCCCOc1ccc(-c2cc(C(=O)NNC(=S)NCC)c3ccccc3n2)cc1	45	154*	4.1*	59*	28	87*
O=C(c1ccco1)[C@@H]1[C@@H]2C(=O)N(c3ccc(F)cc3)C(=O)[C@@H]2C2c3ccccc3C=CN21 (some centres undefined)	104	-7	1.2	-4	134*	-34
COc1ccc(-c2noc(CCc3ccccc3)n2)cc1	134*	40	1.6	-40	97	8
COCCN1C(=O)c2ccccc2C(C(=O)NCCCN2CCCC2)C1c1c[nH]c2ccccc12 (centres undefined)	95	9	0.97	4	96	8
SMILES	STAT1 activator	APP 5'UTR act	NF-kB expr up	STAT1 inh	STAT3 activator	STAT3 blocker
CC1(C)CC(=O)C(N=Nc2ccc(-c3ccccc3)cc2)=C(O)C1	105	137*	2.3	-4	91	16
COc1cc(OC)cc(C(=O)n2nc(C)cc2C)c1	99	-18	1.2	1	106	-6
CC(C)CN(CCOc1cccc(N2C(=O)C3=C(CCCC3)C2=O)c1)CC(C)C	100	-5	1.1	0	109	-8
C/C(=N/OC(=O)C1CC1)c1cc(-c2ccc(Cl)cc2)no1	136*	88	2.5	-42	108	-4
CC(C)c1ccc(C2=C(O)c3ccccc3C(=O)C2=O)cc1	106	5	1.6	-7	85	21
C/C(=C\C(=O)c1cccnc1)Nc1ccc(O)cc1	113	x	0.68	-14	97	2
COc1ccc(N(C(=O)c2cccc([N+](=O)[O-])c2)S(=O)(=O)c2ccc3c(c2)n(C)c(=O)n3C)cc1	101	3	0.86	-1	95	17
COCCNC(=O)c1cc(-c2cccs2)on1	135*	27	6.4*	-39	115	-13
NC(=O)c1cc2ccccc2o/c1=N/NC(=O)c1cccs1	134*	-1	0.63	-40	95	10
